Laboratory results published in ChEMBL document CHEMBL1144974, “Design, synthesis, and activity of novel cis- and trans-3,6-disubstituted pyran biomimetics of 3,6-disubstituted piperidine as potential ligands for the dopamine transporter” (Bioorg Med Chem Lett, 2003).
pIC50: −log10 of the molar value.

Columns and labels:
Rattus norvegicus = organism: Rattus norvegicus; experiment: Inhibition of [3H]DA dopamine (DA) reuptake activity; format: functional
[1] = target: Sodium-dependent dopamine transporter (Rattus norvegicus, UniProt P23977); experiment: Inhibition of binding of [3H]WIN-35 428 to (DAT) dopamine transporter in rat striatum; format: tissue-based
Sodium-dependent dopamine transporter, sequence (P23977 whole entry): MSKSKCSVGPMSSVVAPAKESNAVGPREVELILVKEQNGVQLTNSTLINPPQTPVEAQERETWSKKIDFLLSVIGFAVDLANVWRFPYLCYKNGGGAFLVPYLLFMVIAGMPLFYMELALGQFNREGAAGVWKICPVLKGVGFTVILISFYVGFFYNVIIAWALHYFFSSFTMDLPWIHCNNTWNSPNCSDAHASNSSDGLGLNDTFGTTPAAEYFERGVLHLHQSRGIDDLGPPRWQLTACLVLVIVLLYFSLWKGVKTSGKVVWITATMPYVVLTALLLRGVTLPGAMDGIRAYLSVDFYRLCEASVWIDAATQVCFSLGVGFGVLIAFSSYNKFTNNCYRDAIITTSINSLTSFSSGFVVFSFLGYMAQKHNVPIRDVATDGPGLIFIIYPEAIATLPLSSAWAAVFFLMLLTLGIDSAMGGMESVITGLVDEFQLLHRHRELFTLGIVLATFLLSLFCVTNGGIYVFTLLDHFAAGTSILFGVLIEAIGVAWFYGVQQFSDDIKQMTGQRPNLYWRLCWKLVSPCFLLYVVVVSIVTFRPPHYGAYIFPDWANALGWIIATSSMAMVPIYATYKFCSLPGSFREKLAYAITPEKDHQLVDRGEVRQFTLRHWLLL

[2] = target: Sodium-dependent serotonin transporter (Rattus norvegicus, UniProt P31652); experiment: Inhibition of binding of [3H]citalopram to (SERT) serotonin transporter in rat striatum; format: tissue-based
Sodium-dependent serotonin transporter, sequence (P31652 whole entry): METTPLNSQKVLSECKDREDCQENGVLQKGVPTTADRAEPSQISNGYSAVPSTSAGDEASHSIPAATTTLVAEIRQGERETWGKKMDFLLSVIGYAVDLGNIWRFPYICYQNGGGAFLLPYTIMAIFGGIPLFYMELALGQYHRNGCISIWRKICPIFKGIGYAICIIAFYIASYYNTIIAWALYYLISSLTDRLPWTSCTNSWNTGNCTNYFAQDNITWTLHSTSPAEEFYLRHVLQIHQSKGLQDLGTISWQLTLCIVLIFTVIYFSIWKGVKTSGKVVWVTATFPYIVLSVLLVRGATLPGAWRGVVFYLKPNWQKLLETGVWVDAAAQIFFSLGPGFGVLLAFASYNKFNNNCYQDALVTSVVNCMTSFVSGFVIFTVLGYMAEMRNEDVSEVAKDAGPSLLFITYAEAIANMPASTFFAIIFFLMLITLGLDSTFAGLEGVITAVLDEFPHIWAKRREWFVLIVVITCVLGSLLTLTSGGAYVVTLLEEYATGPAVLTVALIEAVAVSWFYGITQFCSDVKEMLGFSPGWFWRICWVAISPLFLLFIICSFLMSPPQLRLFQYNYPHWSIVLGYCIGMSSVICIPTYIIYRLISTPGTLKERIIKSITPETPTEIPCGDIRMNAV

[3] = target: Norepinephrine transporter (Rattus norvegicus, UniProt Q9WTR4); experiment: Inhibition of binding of [3H]nisoxetine to (NET) norepinephrine transporter in rat striatum; format: tissue-based
Norepinephrine transporter, sequence (Q9WTR4 whole entry): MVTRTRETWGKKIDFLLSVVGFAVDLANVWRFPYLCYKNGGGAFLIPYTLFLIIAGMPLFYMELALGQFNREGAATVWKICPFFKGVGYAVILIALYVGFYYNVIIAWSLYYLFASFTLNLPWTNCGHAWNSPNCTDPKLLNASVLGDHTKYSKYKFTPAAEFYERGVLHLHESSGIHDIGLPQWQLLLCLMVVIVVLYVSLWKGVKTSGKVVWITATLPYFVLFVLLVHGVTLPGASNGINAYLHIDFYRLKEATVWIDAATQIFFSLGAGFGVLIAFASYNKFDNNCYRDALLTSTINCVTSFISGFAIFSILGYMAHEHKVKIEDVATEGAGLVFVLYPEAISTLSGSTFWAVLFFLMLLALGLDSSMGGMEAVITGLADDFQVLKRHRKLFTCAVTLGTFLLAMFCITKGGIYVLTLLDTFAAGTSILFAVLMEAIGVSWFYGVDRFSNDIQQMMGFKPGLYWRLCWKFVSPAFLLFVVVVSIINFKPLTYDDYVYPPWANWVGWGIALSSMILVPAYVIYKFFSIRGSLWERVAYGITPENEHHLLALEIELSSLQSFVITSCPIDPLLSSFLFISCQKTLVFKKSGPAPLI
Outline: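 Radioligand displacement of [3H]nisoxetine labelling NET; other binding conditions are referred to earlier work. Values are means ± SEM of three independent experiments, each assayed in triplicate.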

Question: How did the pIC50 (Rattus norvegicus) turn out when `COc1ccc(CNC2CCC(C(c3ccccc3)c3ccccc3)OC2)cc1` (racemic) was run?
Answer: The pIC50 was 7.23.

Question: What about the pIC50 [1] of the same molecule?
Answer: The pIC50 was 7.08.

Question: `Fc1ccc(CNC2CCC(C(c3ccccc3)c3ccccc3)OC2)cc1` (single isomer, unassigned) was tested. Which pIC50 [2] did it give?
Answer: Its pIC50 is 5.08.

Question: And the pIC50 [3]?
Answer: Its pIC50 is 4.90.

Question: What about the pIC50 [1] of the same molecule?
Answer: Its pIC50 is 6.50.

Question: How did the pIC50 (Rattus norvegicus) turn out when `O=[N+]([O-])c1ccc(CNC2CCC(C(c3ccccc3)c3ccccc3)OC2)cc1` (racemic) was run?
Answer: Its pIC50 is 6.99.

Question: And the pIC50 [1]?
Answer: Its pIC50 is 7.42.

Question: `N#Cc1ccc(CNC2CCC(C(c3ccccc3)c3ccccc3)OC2)cc1` (racemic) was tested. Which pIC50 [2] did it give?
Answer: Its pIC50 is 6.06.

Question: And the pIC50 [3]?
Answer: Its pIC50 is 5.80.

Question: What does the source list for `Fc1ccc(CNC2CCC(C(c3ccccc3)c3ccccc3)NC2)cc1` (configuration not stated)?
Answer: pIC50 (Rattus norvegicus): 7.34; pIC50 [2]: 5.65; pIC50 [3]: 5.99; pIC50 [1]: 7.49

Question: How did the pIC50 (Rattus norvegicus) turn out when `Fc1ccc(CNC2CCC(C(c3ccccc3)c3ccccc3)OC2)cc1` (racemic) was run?
Answer: The pIC50 was 6.81.

Question: And the pIC50 [2]?
Answer: The pIC50 was 5.73.

Question: What about the pIC50 [3] of the same molecule?
Answer: Its pIC50 is 6.63.

Question: What about the pIC50 [1] of the same molecule?
Answer: Its pIC50 is 6.79.
